Measurements taken from ChEMBL document CHEMBL1144889 (J Med Chem, 2003).
pEC50, pKi: −log10 of the molar value. Calls of active or inactive are those of the source. The calls are words filed in the database; no cut-off is given here.

Key:
Glucocorticoid receptor [1] = biological target: T1, Glucocorticoid receptor (Homo sapiens, UniProt P04150); assay: Transcriptional activation in CV-1 cells expressing human glucocorticoid receptor; - = low efficacy or a functional efficacy <20%; type: cell-based
T1 sequence (P04150 whole entry): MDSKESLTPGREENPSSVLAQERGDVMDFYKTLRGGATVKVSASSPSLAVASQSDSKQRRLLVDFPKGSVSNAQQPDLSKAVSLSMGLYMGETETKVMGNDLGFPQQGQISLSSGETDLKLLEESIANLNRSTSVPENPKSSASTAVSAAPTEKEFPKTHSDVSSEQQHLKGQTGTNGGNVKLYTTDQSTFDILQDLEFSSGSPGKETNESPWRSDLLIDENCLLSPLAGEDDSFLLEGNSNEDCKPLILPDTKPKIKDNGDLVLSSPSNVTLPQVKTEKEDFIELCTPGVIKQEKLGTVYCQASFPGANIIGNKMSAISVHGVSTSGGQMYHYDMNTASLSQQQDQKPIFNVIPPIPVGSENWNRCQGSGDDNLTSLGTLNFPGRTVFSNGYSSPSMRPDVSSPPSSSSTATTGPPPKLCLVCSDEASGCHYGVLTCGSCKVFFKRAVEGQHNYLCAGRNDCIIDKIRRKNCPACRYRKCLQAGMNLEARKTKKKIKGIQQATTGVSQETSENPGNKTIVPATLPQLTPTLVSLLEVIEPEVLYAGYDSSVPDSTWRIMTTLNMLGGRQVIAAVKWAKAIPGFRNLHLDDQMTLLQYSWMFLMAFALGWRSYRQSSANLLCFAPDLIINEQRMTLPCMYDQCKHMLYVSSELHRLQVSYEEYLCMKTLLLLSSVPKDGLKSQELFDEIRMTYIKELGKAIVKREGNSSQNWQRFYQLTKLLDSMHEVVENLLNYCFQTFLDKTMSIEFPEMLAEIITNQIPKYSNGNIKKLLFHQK
Outline: (§1)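 Cotransfection of an hGR receptor plasmid with a luciferase reporter driven by the MMTV promoter (four GREs) in CV-1 cells. Seven-point half-log concentration-response curves. EC50 taken as half-maximal response. Efficacy expressed as % of the dexamethasone maximum. Mean of two experiments in triplicate, single triplicate run, or ≥3 experiments in triplicate.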

Glucocorticoid receptor [2] = biological target: T1, Glucocorticoid receptor; assay: Transcriptional repression in HepG2 cells expressing human glucocorticoid receptor; - = low efficacy or a functional efficacy <20%; type: cell-based
Outline: (§2)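 Cotransfection in HepG2 cells with a luciferase reporter under an E-selectin promoter carrying one NFκB and one AP-1 site. Readout is repression of transcription. Seven-point half-log concentration-response curves. EC50 taken at half-maximal response. Efficacy expressed as % of the dexamethasone maximum. Mean of two experiments in triplicate, single run, or ≥3 experiments.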

[3] = biological target: T2, Glucocorticoid receptor (Homo sapiens) (UniProt P04150); assay: Transcriptional repression in HepG2 cells expressing human glucocorticoid receptor compared to Dexamethasone; - = low efficacy or a functional efficacy <20%; type: cell-based
T2 sequence (whole entry): T1 sequence (P04150 whole entry)
Outline: (§3)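 Repression co-transfection in HepG2 cells: luciferase reporter under an E-selectin promoter carrying one NFκB and one AP-1 binding site. Full seven-point, half-log concentration-response curves run in triplicate. EC50 is the concentration at half-maximal response; maximal efficacy is given as % of the dexamethasone maximal response.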

Glucocorticoid receptor [4] = biological target: T1, Glucocorticoid receptor; assay: Binding affinity towards human glucocorticoid receptor (GR) was determined using [3H]dexamethasone as radioligand in […] cells; type: cell-based
[5] = biological target: T2, Glucocorticoid receptor (Homo sapiens); assay: Transcriptional activation in CV-1 cells expressing human glucocorticoid receptor compared to Dexamethasone; - = low efficacy or a functional efficacy <20%; type: cell-based
Outline: (§4)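 GRE activation co-transfection in CV-1 cells: hGR receptor plasmid plus a luciferase reporter driven by part of the MMTV promoter (four GRE sites, no known AP-1 or NFκB affinity). Full seven-point, half-log concentration-response curves run in triplicate. EC50 is the concentration at half-maximal response; efficacy is given as % of the dexamethasone maximal response.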

[6] = biological target: T2, Glucocorticoid receptor (Homo sapiens); assay: Transcriptional activation in CV-1 cells expressing human glucocorticoid receptor compared to Dexamethasone; type: functional, cell-based; outline: as §4
Glucocorticoid receptor [7] = biological target: T1, Glucocorticoid receptor; assay: Transcriptional repression in HepG2 cells expressing human glucocorticoid receptor; type: functional, cell-based
Glucocorticoid receptor [8] = biological target: T1, Glucocorticoid receptor; assay: Transcriptional activation in CV-1 cells expressing human glucocorticoid receptor; - = low efficacy or a functional efficacy <5%; type: cell-based; outline: as §1
[9] = biological target: T2, Glucocorticoid receptor (Homo sapiens); assay: Transcriptional activation in CV-1 cells expressing human glucocorticoid receptor compared to Dexamethasone; - = low efficacy or a functional efficacy <5%; type: cell-based; outline: as §4
Glucocorticoid receptor [10] = biological target: T1, Glucocorticoid receptor; assay: Transcriptional repression in HepG2 cells expressing human glucocorticoid receptor; - = low efficacy or a functional efficacy <5%; type: cell-based; outline: as §2
[11] = biological target: T2, Glucocorticoid receptor (Homo sapiens); assay: Transcriptional repression in HepG2 cells expressing human glucocorticoid receptor compared to Dexamethasone; - = low efficacy or a functional efficacy <5%; type: cell-based; outline: as §3
Progesterone receptor = biological target: T3, Progesterone receptor (Homo sapiens, UniProt P06401); assay: Displacement of [3H]progesterone from human Progesterone receptor A; - = low efficacy or functional efficacy <20%
T3 sequence (P06401 whole entry): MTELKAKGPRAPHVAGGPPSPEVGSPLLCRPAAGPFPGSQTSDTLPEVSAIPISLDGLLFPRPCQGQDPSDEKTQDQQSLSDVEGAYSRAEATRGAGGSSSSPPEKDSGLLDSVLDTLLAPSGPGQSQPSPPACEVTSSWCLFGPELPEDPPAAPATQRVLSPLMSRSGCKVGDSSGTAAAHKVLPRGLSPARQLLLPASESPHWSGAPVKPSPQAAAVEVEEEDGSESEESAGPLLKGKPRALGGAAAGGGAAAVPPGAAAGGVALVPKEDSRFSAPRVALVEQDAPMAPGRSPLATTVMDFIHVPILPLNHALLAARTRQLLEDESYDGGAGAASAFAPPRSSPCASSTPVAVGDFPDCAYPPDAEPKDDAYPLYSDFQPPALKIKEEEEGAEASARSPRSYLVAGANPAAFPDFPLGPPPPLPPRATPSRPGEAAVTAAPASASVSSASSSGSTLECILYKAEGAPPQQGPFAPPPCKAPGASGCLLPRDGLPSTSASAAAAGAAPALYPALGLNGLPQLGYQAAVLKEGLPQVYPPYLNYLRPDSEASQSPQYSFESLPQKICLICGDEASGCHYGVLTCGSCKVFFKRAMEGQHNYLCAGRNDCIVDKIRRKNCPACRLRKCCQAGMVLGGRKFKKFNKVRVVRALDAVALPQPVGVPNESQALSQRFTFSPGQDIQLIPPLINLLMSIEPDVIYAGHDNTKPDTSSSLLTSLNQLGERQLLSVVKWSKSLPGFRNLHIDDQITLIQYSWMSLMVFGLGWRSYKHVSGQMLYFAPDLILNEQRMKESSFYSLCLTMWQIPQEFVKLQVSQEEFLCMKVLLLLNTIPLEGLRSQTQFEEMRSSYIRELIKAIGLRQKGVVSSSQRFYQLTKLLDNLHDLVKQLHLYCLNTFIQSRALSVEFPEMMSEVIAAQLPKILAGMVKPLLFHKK
Outline: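 Human PR-A expressed from baculovirus in Sf21 cells, cytosol about 40 µg protein. Incubated with about 0.8 nM [3H]progesterone overnight at 4 °C in Tris/EDTA/glycerol/DTT/molybdate buffer, pH 7.6. Nonspecific binding taken with 1 µM unlabeled progesterone. Hydroxyapatite capture, scintillation counting. IC50 from Hill analysis, Ki from Cheng-Prusoff.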

| SMILES | EC50 (Glucocorticoid receptor [1]) | EC50 (Glucocorticoid receptor [2]) | pKi (Glucocorticoid receptor [4]) | Efficacy [6] | EC50 (Glucocorticoid receptor [8]) | further results |
| --- | --- | --- | --- | --- | --- | --- |
| C=CCC1Oc2cccc(OCC)c2-c2ccc3c(c21)C(C)=CC(C)(C)N3 (configuration not stated) | Not Active | Not Active | 7.19 | 0% | – | – |
| C=CCC1Oc2cccc(CN)c2-c2ccc3c(c21)C(C)=CC(C)(C)N3 (configuration not stated) | – | – | 6.85 | 7% | Not Active | pEC50 (Glucocorticoid receptor [7]): 6.33 |
| C=CCC1Oc2cccc(COC)c2-c2ccc3c(c21)C(C)=CC(C)(C)N3 (configuration not stated) | – | – | – | 5% | Not Active | pEC50 (Glucocorticoid receptor [7]): 6.52 |
| C=CCC1Oc2cccc(C(=O)OC)c2-c2ccc3c(c21)C(C)=CC(C)(C)N3 (configuration not stated) | – | – | 6.40 | – | Not Active | Efficacy [9]: inactive; EC50 (Glucocorticoid receptor [10]): Not Active; Efficacy [11]: inactive |
| C=CCOc1cccc2c1-c1ccc3c(c1C(CC=C)O2)C(C)=CC(C)(C)N3 (configuration not stated) | Not Active | Not Active | 7.06 | 0% | – | – |

The next lines start with results.

| EC50 (Glucocorticoid receptor [1]) | EC50 (Glucocorticoid receptor [2]) | pKi (Glucocorticoid receptor [4]) | Efficacy [6] | EC50 (Glucocorticoid receptor [8]) | SMILES | further results |
| --- | --- | --- | --- | --- | --- | --- |
| Not Active | Not Active | 5.22 | – | – | C=CCC1Oc2cccc(OCc3ccccc3)c2-c2ccc3c(c21)C(C)=CC(C)(C)N3 (configuration not stated) | Efficacy [3]: inactive; Efficacy [5]: inactive |
| Not Active | Not Active | 5.68 | – | – | C=CCC1Oc2cccc(OCC3CC3)c2-c2ccc3c(c21)C(C)=CC(C)(C)N3 (configuration not stated) | Efficacy [3]: inactive; Efficacy [5]: inactive |
| – | Not Active | – | – | – | C=CCC1Oc2ccc(OCC)c(OC)c2-c2ccc3c(c21)C(C)=CC(C)(C)N3 (configuration not stated) | Ki (Progesterone receptor): Not Active |
